TAAR1 ag: human TAAR1 agonists, primary screen, Fluo-8 calcium fluorescence, CHO RD-HGA16 cells | Trace amine-associated receptor 1 (Homo sapiens), Q96RJ0 | activation, % at 3 µM | 0.99% of 360,000 active | vehicle wells 0%, saturating PEA agonist 100%;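 active = activation above the mean activation of all test compounds in the run plus 3 SD, cut at about 38% in these data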
Target sequence (Q96RJ0 whole entry, looked up): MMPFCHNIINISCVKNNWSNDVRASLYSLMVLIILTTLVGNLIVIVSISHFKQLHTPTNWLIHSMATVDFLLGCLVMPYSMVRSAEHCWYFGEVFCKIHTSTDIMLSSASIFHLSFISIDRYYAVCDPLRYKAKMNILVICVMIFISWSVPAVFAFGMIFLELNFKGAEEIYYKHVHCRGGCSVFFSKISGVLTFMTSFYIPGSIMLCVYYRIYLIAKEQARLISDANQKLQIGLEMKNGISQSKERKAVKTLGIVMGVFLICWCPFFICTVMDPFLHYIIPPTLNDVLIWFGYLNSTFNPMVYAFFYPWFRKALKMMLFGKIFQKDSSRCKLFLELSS
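test system = CHO RD-HGA16 cells carrying human TAAR1 plus Gα16 | schedule = 17-24 h seeding, 75 min 37 °C dye, 30 min RT | compound dosing = 3 µM single concentration | control set = DMSO and PEA EC100 | replicates = n 1 | signal = Fluo-8 fluorescence, 5 s baseline then 140 s kinetic read | measure = percent activation vs PEA EC100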
OX1R antag-1: OX1R (HCRTR1) antagonists, primary screen, fluorescence, CHO/OX1R cells, Fluo-8 calcium, orexin A; 0.43% of 330,000 active; Fluo-8 calcium fluorescence; inhibition, % at 5 µM;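 active = inhibition above its plate's threshold, mean inhibition of all tested compounds on the plate plus 3 SD, cut at about 37% in these data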;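 note: 0% = orexin A challenge wells and 100% = SB-334867-A antagonist wells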
OX1R antag-2: antagonists of human orexin 1 receptor (OX1R) | Orexin/Hypocretin receptor type 1 (Homo sapiens), O43613 | OX1R-expressing cells, FRET antagonist read-out | inhibition, % at 6.6 µM | 1.8% of 330,000 active; in the data active = inhibition mostly above about 38%, no sharp cut-off; inactive = mostly below about 40%;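 note: 0% = agonist challenge alone and 100% = reference antagonist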
CHO parental Ca: ATP-evoked calcium signal inhibitors, parental CHO, primary screen, counter-screen for OX1R antagonist project, cell-based, fluorescence, Fluo-8 calcium dye | parental CHO-K1, ATP-induced calcium, Fluo-8 fluorescence | inhibition, % at 5.6 µM | 0.63% of 330,000 active | AID 463079, 2010;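 active = inhibition above that plate's mean sample inhibition plus 3 SD, cut at about 26% in these data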;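 note: 0% = ATP-challenged DMSO wells and 100% = DMSO wells without ATP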
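Material: parental CHO cells / Compound: single nominal dose of 5.6 µM per compound / Signal: Fluo-8 fluorescence / Replicates: singlicate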
TAAR1 antagonist: human TAAR1 antagonists, primary screen, Fluo-8 calcium fluorescence, CHO RD-HGA16 cells; Trace amine-associated receptor 1 (Homo sapiens), Q96RJ0; antagonist; inhibition, % at 3 µM; 1.5% of 360,000 active;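 active = inhibition above a per-plate cutoff, the mean inhibition of test compounds on that plate plus 3 SD, cut at about 49% in these data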;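 note: 0% = DMSO plus EC80 beta-PEA response and 100% = DMSO alone without agonist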
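test system = CHO RD-HGA16 cells bearing hTAAR1 | replication = singlicate | controls = DMSO-only wells and EC80 β-PEA-stimulated wells | reagent = EC80 β-phenethylamine stimulus | read-out basis = percent inhibition of PEA-evoked calcium signal, max/basal emission ratio | schedule = seeding 17-24 h prior, 75-min 37 °C, 30-min RT dye loading | signal = kinetic Fluo-8 calcium fluorescence measurement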
GPR7 antag: GPR7 receptor antagonists, primary screen, cell-based, fluorescence, single concentration; Neuropeptides B/W receptor type 1 (Homo sapiens), P48145; GPR7-expressing cells, fluorescence antagonist assay; inhibition, % at 4.4 µM; 1.1% of 290,000 active; AID 1861, 2009; in the data active = inhibition above about 16%, passing the limit was not always enough;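 note: cells stimulated with the agonist NPW; 0% = agonist with vehicle and 100% = vehicle without agonist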
Target sequence (P48145 whole entry, looked up): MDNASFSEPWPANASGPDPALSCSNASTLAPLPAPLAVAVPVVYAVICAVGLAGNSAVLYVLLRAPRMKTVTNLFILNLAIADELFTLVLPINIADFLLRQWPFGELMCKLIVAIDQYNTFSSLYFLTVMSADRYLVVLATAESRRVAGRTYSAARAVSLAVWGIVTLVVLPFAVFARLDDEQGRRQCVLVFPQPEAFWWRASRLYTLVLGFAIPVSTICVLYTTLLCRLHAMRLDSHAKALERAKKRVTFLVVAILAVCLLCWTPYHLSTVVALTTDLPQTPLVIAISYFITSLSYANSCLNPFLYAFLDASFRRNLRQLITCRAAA
Starred values were filed as active, the others as inactive; · = no result given. Most compounds without a hit are left out; they make up all but 4.6% or so of the library.

SMILES	TAAR1 ag	OX1R antag-1	OX1R antag-2	CHO parental Ca	TAAR1 antagonist	GPR7 antag
Cc1cc(C)cc(OCCCN2CCC(C(O)(c3ccccc3)c3ccccc3)CC2)c1	24.6	·	·	·	29.5	·
O=C(Nc1cccnc1)C1CCCN1S(=O)(=O)c1ccc(Cl)c(Cl)c1 (stereo unspecified)	11.4	1.5	62.6*	-15.1	-18.0	-2.7
Cc1ccccc1-c1cc(C(=O)Nc2sc(C(=O)OC(C)C)c(C)c2C#N)c2ccccc2n1	15.9	-10.7	45.4*	0.5	24.9	-13.8
CC1(C)N=c2ccc([N+](=O)[O-])c(N)c2=[N+]1[O-]	2.0	2.7	75.4*	-7.0	-25.1	-2.2
O=C(Oc1ccc2c(c1)OCO2)c1ccc(Br)c(S(=O)(=O)N2CCOCC2)c1	21.3	-2.0	6.7	-16.2	50.5*	-6.1
O=C(CC(c1ccccc1)(c1ccccc1)c1ccccc1)N[C@@H](Cc1ccc(O)cc1)C(=O)O	-1.5	-2.4	50.0*	-15.9	6.4	-19.8
C/C(=N\Nc1cccc2cccnc12)c1ccccn1	-2.3	-9.2	42.5*	-6.2	-30.3	-1.6
CCCCOc1ccc(C(=O)NCCN2CCC(n3c(=O)[nH]c4ccccc43)CC2)cc1	5.7	·	·	·	28.9	·
CCCNC(=O)c1cc(C2CCCCN2C(=O)c2cc(OC)c(C)c(OC)c2)on1 (stereo unspecified)	6.5	·	·	·	24.3	·
C/C(=N\NC(=O)c1ccccc1O)C1C(=O)c2ccccc2C1=O	15.6	-21.0	61.4*	-12.6	1.3	6.8
CCCCNc1c(-c2cccc(-c3ccc(OC)cc3)c2)nc2cc(C)ccn12	7.8	39.3	28.7	65.3*	54.9*	·
CCOC(=O)c1ccc(NC(=O)c2ccc(C)c(S(=O)(=O)N3CCOCC3)c2)cc1	25.4	4.8	40.4	10.8	80.4*	23.0
CC(=O)c1c(C)[nH]c(C(=O)OCC(=O)Nc2ccc(C)cc2[N+](=O)[O-])c1C	11.9	10.1	39.1	45.3*	23.6	-4.3
Cc1cc(C)c(S(=O)(=O)N2CCN(C(=O)c3cc(=O)[nH]c4ccccc34)CC2)c(C)c1	43.5*	-19.3	1.5	-17.8	51.6*	·
O=C(CNC(=O)c1ccccc1Br)N/N=C\c1cc([N+](=O)[O-])cc(Br)c1O	8.9	-0.2	52.7*	0.5	-22.6	-0.2
CCOc1cc(/C=C2\CCC/C(=C\c3cc(Cl)c(O)c(OCC)c3)C2=O)cc(Cl)c1O	6.1	28.6	75.1*	21.4	55.8*	11.5
Cc1ccccc1S(=O)(=O)Oc1ccccc1C(=O)Oc1ccccc1	9.7	27.2	30.3	39.4*	21.4	-4.2
Nc1[nH]n(-c2ccccc2)c(=O)c1N=Nc1ccc2ncsc2c1	5.7	-3.2	53.0*	-11.9	27.3	-9.7
O=C(O)c1ccc(-c2nc(-c3ccccc3)cs2)cc1	0.1	-6.4	13.4	0.4	9.8	-0.5
Cc1cccc(NC(=O)c2ccccc2O)c1C	6.5	-2.6	20.2	-3.1	8.4	11.6
COc1ccc(C(O)c2nc(-c3cccc(NC(C)=O)c3)cs2)cc1 (stereo unspecified)	3.0	·	·	·	-11.9	·
COc1ccncc1-c1ccc(C2=CC(=O)CC(C)(C)C2=O)cc1	7.0	·	·	·	22.1	·
COc1ccc(CCNC(=O)C(=O)NCC2OCCCN2S(=O)(=O)c2cc(C)ccc2C)cc1 (stereo unspecified)	4.7	-28.9	29.1	-29.9	-4.0	-19.4
COC(=O)c1nn(-c2ccc(-c3ccccc3)cc2)cc1O	3.4	16.2	24.3	2.2	52.3*	1.6
Fc1ccccc1CNc1nc(NCC2CC2)nc2ccsc12	37.9*	·	·	·	43.7	·
SMILES	TAAR1 ag	OX1R antag-1	OX1R antag-2	CHO parental Ca	TAAR1 antagonist	GPR7 antag
COc1ccc(Nc2ncc(C(=O)N3CCC(C(N)=O)CC3)c3ccccc23)cc1	1.6	-2.3	11.7	-8.4	-3.8	-2.1
COc1cc2c(cc1NC(=O)COC(=O)[C@@H](NS(=O)(=O)c1ccccc1)C(C)C)oc1ccccc12	3.5	19.6	74.6*	-5.4	24.9	-10.3
Cc1cc(Oc2cccnc2)ccc1NC(=O)Cc1c[nH]c2ccccc12	1.2	·	·	·	7.1	·
CCc1cccc(NC(=O)COC(=O)/C=C/c2cccs2)c1	0.5	-36.0	13.5	-6.0	-5.0	·
C/C(=N\NC(=O)c1nc2ccccn2c1C)c1cc2ccccc2o1	6.4	-34.0	13.9	-11.7	18.9	-9.2
C=CC[C@H](CC(=O)N(CCO)Cc1ccccc1)C(=O)N[C@H](COC(=O)[C@@H](CC=C)Cc1ccc(F)cc1)Cc1c[nH]c2ccccc12	15.3	19.1	16.1	-4.9	58.6*	·
COc1ccc(N2C(=O)CN(Cc3cc(OC)c(OC)c(OC)c3)C2=S)cc1	9.9	-17.3	47.3*	-13.7	29.4	-0.7
CCN(CC)c1ccc(/C=N/NC(=O)c2cccc(S(=O)(=O)Nc3ccccc3OC)c2)c(O)c1	3.9	24.8	78.8*	-10.4	10.9	-18.6
O=C(NCc1ccccc1)[C@H]1CCCN1C(=O)[C@H]1CCCN1C(=O)C1CCCCC1	-0.6	·	·	·	6.6	·
Cc1cc(Cl)ccc1NC(=S)NCCc1ccc(S(N)(=O)=O)cc1	8.2	-12.5	25.8	8.3	4.2	·
O=C(COC(=O)Cc1c(Cl)cccc1Cl)NCc1ccccc1	-0.7	·	·	·	-7.2	·
Cc1ccc(CN2C(=O)CSCC2(C)C(=O)NCc2ccccc2)cc1 (stereo unspecified)	3.0	·	·	·	-23.7	·
O=C(NNC(=O)c1cccc2ccccc12)c1ccccc1O	1.6	-0.3	21.8	-1.9	-28.2	-1.3
CCOC(=O)c1c(NC(=O)CSc2c[nH]c3ccccc23)sc2c1CCCC2	0.2	-18.9	1.5	0.3	0.6	-2.4
O=C(CSc1ncccn1)Nc1ccc(Cl)c(S(=O)(=O)N2CCOCC2)c1	0.5	-16.6	5.4	-2.2	-21.5	·
CCN(CC)c1ccc(C(=O)N/N=C/c2ccccc2OC(F)F)cc1	-1.6	14.4	74.3*	-25.4	26.8	-1.5
C[C@@H]1CN([C@@H](C)CO)C(=O)CCCn2nncc2CO[C@@H]1CN(C)C(=O)C1CC1	1.3	·	·	·	22.1	·
COc1ccc(NC(=O)CN(Cc2ccccc2)Cc2ccccc2)cc1S(N)(=O)=O	2.6	-10.4	12.5	-10.9	14.7	-6.7
Cc1nc(SCC(=O)c2cccs2)c2oc3ccccc3c2n1	16.7	-0.4	72.9*	-13.1	24.2	10.5

Compound activity from PubChem.
